Measurements as given in ChEMBL document CHEMBL3297687, “Eremophilane-type sesquiterpenoids with diverse skeletons from Ligularia sagitta” (J Nat Prod, 2014).
Converted amounts (≈) assume the structure as drawn.

Columns and labels:
[1] = tested on: Bacillus cereus; assay: Antibacterial activity against Bacillus cereus grown in sheep blood agar media assessed as concentration required to inhibit bacterial growth due to absence of hemolysis of erythrocytes after 18 hrs by […] broth dilution method; type: functional
Method in brief: (§1)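 Colonies from overnight culture on 5% sheep blood agar were suspended in Mueller−Hinton broth to 0.5 McFarland (about 1.5 × 10^8 CFU/mL), then diluted 10-fold. Aqueous stocks (1 g/L) were used at once and doubly diluted 250−0.125 μg/mL in Mueller−Hinton broth with 5% defibrinated sheep blood. Final inoculum was 2 × 10^5−7 × 10^5 CFU/mL. Plates were incubated 18 h at 35 °C. MIC was taken as the lowest concentration with no growth, shown by absence of erythrocyte hemolysis. Triplicate; ampicillin control.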

[2] = tested on: HL-60; assay: Cytotoxicity against human HL60 cells after 48 hrs by SRB method; type: functional, cell-based; conditions: HL-60, 48 h
[3] = tested on: Staphylococcus aureus; assay: Antibacterial activity against Staphylococcus aureus grown in sheep blood agar media assessed as concentration required to inhibit bacterial growth due to absence of hemolysis of erythrocytes after 18 hrs by […] broth dilution method; type: functional; method in brief: as §1
[4] = tested on: HeLa; assay: Cytotoxicity against human HeLa cells after 48 hrs by SRB method; type: functional, cell-based
[5] = Cytotoxicity against human […] cells after 48 hrs by SRB method; type: functional, cell-based
[6] = tested on: Escherichia coli; assay: Antibacterial activity against Escherichia coli grown in sheep blood agar media assessed as concentration required to inhibit bacterial growth due to absence of hemolysis of erythrocytes after 18 hrs by […] broth dilution method; type: functional; method in brief: as §1
[7] = tested on: Pectobacterium carotovorum; assay: Antibacterial activity against Erwinia carotovora grown in sheep blood agar media assessed as concentration required to inhibit bacterial growth due to absence of hemolysis of erythrocytes after 18 hrs by […] broth dilution method; type: functional; method in brief: as §1
[8] = tested on: Bacillus subtilis; assay: Antibacterial activity against Bacillus subtilis grown in sheep blood agar media assessed as concentration required to inhibit bacterial growth due to absence of hemolysis of erythrocytes after 18 hrs by […] broth dilution method; type: functional; method in brief: as §1

Row | Structure (SMILES) | MIC [1] [µg/mL] | IC50 [2] [µM] | MIC [3] [µg/mL] | IC50 [4] [µM] | IC50 [5] [µM] | MIC [6] [µg/mL] | MIC [7] [µg/mL] | MIC [8] [µg/mL]
1 | C/C=C(/CO)C(=O)O[C@@H]1C2=C(C)C(=O)O[C@]2(OC)C[C@@]23O[C@@H]2CC[C@H](C)[C@@]13C | 62.5 (≈ 159 µM) | 13 | 125 (≈ 319 µM) | 13 | 13 | 62.5 (≈ 159 µM) | 125 (≈ 319 µM) | 125 (≈ 319 µM)
2 | CC(=O)C1=C[C@@]2(C)C(=CC1=O)[C@H](O)CC[C@@H]2C | > 250 |  | > 250 |  |  | 31.2 (≈ 133 µM) | > 250 | > 250
3 | CC1=C2[C@@H](O)[C@]3(C)[C@@H](C)CC[C@H]4O[C@]43C[C@@]2(O)OC1=O | 62.5 (≈ 223 µM) |  | 125 (≈ 446 µM) |  |  | 125 (≈ 446 µM) | 125 (≈ 446 µM) | 125 (≈ 446 µM)
4 | C/C=C(/CO)C(=O)O[C@@H]1C2=C(C)C(=O)O[C@@]2(O)C[C@@]23O[C@@H]2CC[C@H](C)[C@@]13C | 15.5 (≈ 41 µM) |  | 7.25 (≈ 19.2 µM) |  |  | 7.25 (≈ 19.2 µM) | 7.25 (≈ 19.2 µM) | 7.25 (≈ 19.2 µM)
5 | CC(=O)[C@@]12O[C@@H]1[C@@]1(C)C(=CC2=O)[C@H](O)CC[C@@H]1C | > 250 | 13 | > 250 | 13 | 13 | 31.2 (≈ 125 µM) | 62.5 (≈ 250 µM) | > 250
6 | CO[C@@]12[C@H](COC(N)=O)C3=C(C(=O)C(C)=C(N)C3=O)N1C[C@@H]1N[C@@H]12 [MITOMYCIN] |  | 3 |  | 3 | 3 |  |  | 
7 | C=C(CO)C(=O)O[C@@H]1C2=C(C)C(=O)O[C@@]2(O)C[C@@]23O[C@@H]2CC[C@H](C)[C@@]13C | 7.25 (≈ 19.9 µM) |  | 7.25 (≈ 19.9 µM) |  |  | 7.25 (≈ 19.9 µM) | 7.25 (≈ 19.9 µM) | 15.5 (≈ 42.5 µM)
8 | CC1(C)S[C@@H]2[C@H](NC(=O)[C@H](N)c3ccccc3)C(=O)N2[C@H]1C(=O)O [AMPICILLIN] | 25 (≈ 71.5 µM) |  | 25 (≈ 71.5 µM) |  |  | 100 (≈ 286 µM) | 100 (≈ 286 µM) | 12.5 (≈ 35.8 µM)
